Data: ChEMBL document CHEMBL4049434, “Radiolabeled Dibenzodiazepinone-Type Antagonists Give Evidence of Dualsteric Binding at the M2 Muscarinic Acetylcholine Receptor” (J Med Chem, 2017)

Experiments:
[1] = biological target: T1, Muscarinic acetylcholine receptor M2 (Homo sapiens, UniProt P08172); assay: Displacement of [3H]NMS from human muscarinic acetylcholine receptor M2 expressed in CHOK9 cells after 3 hrs by liquid scintillation counting assay; type: cell-based; details: read-out: pKi (converted)
T1 sequence (P08172 whole entry): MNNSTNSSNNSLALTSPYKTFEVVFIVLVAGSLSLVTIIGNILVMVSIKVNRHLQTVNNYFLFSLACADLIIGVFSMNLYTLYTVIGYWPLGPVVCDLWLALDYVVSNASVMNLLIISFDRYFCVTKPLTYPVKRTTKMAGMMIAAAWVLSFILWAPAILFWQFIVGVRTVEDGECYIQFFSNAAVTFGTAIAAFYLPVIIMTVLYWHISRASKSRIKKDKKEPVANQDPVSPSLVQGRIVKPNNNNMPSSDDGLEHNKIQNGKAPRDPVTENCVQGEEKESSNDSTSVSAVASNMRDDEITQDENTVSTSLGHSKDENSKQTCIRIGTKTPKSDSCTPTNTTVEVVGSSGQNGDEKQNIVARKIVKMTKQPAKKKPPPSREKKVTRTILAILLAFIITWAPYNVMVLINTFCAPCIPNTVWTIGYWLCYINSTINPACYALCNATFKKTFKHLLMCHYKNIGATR

[2] = biological target: T2, Muscarinic acetylcholine receptor M2 (Homo sapiens) (UniProt P08172); assay: Binding affinity to human muscarinic acetylcholine receptor M2 expressed in CHOK9 cell suspension after 2 hrs by liquid scintillation counting assay; details: tested as the 3H-labelled form
T2 sequence (whole entry): T1 sequence (P08172 whole entry)

[3] = biological target: T2, Muscarinic acetylcholine receptor M2 (Homo sapiens); assay: Binding affinity to human muscarinic acetylcholine receptor M2 expressed in CHOK9 cell suspension at Kd in presence of 500-fold excess atropine after 2 hrs by liquid scintillation counting assay relative to control; details: tested as the 3H-labelled form
[4] = biological target: T3, Muscarinic acetylcholine receptor M5 (Homo sapiens, UniProt P08912); assay: Displacement of [3H]NMS from human muscarinic acetylcholine receptor M5 expressed in CHOK9 cells after 3 hrs by liquid scintillation counting assay; type: cell-based
T3 sequence (P08912 whole entry): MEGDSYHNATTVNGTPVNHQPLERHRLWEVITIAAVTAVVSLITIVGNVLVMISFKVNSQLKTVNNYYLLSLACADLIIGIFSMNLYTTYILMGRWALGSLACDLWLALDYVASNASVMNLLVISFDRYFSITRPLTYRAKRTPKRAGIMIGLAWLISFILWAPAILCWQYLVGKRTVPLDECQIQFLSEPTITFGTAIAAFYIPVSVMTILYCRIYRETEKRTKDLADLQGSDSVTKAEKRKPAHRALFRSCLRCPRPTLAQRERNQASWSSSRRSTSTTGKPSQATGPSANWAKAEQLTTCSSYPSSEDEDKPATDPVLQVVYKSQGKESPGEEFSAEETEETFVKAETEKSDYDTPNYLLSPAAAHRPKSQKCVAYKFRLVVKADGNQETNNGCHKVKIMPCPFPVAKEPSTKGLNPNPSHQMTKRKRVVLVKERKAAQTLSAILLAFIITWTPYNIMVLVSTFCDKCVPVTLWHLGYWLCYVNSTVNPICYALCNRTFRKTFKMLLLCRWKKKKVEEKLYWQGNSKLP

[5] = biological target: T1, Muscarinic acetylcholine receptor M2; assay: Displacement of [3H]UR-AP060 from human muscarinic acetylcholine receptor M2 expressed in CHOK9 cell homogenate after 3 hrs by liquid scintillation counting assay
[6] = biological target: T1, Muscarinic acetylcholine receptor M2; assay: (§1) Competitive antagonist activity at human muscarinic acetylcholine receptor M2 expressed in HEK293 cells coexpressing HA tagged Galpha-protein qi5 assessed as inhibition of 1 uM carbachol-induced IP1 accumulation preincubated for 30 mins followed by carbachol addition measured after 1 hr by HTRF assay; type: functional, cell-based
In short: (§2)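 HEK-293 transiently cotransfected with human M2R and Gαqi5-HA. Cells preincubated 30 min with antagonist, then carbachol added (final 0.1, 0.3, 1 or 10 μM), 1 h at 37 °C. IP1 detected by HTRF (620/670 nm emission, 330 nm excitation). At least four independent experiments, each in duplicate.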

[7] = biological target: T2, Muscarinic acetylcholine receptor M2 (Homo sapiens); assay: as §1; type: functional, cell-based; in short: as §2
[8] = biological target: T2, Muscarinic acetylcholine receptor M2 (Homo sapiens); assay: Binding affinity to human muscarinic acetylcholine receptor M2 expressed in CHOK9 cells assessed as dissociation half life after 105 mins by liquid scintillation counting assay; type: cell-based; details: tested as the 3H-labelled form
[9] = biological target: T4, Muscarinic acetylcholine receptor M1 (Homo sapiens, UniProt P11229); assay: Displacement of [3H]NMS from human muscarinic acetylcholine receptor M1 expressed in CHOK9 cells after 3 hrs by liquid scintillation counting assay; type: cell-based
T4 sequence (P11229 whole entry): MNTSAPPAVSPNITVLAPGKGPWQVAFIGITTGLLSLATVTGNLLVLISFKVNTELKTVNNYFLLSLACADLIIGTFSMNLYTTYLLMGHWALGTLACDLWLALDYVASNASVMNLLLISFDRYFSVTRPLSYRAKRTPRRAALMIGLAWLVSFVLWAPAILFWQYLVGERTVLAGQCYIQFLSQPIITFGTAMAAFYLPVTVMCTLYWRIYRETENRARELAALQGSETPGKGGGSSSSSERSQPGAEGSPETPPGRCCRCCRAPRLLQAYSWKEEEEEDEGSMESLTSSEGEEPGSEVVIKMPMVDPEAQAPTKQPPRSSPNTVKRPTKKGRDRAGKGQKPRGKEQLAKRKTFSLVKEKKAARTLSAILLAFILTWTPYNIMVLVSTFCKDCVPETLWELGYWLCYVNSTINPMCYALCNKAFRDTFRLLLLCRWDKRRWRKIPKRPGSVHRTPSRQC

Ki [1]: 0.407 nM
Bmax (disintegrations/minute) [2]: 1800
Activity [3]: < 15%
Ki [4]: 22.9 nM
Ki [5]: 1.05 nM
IC50 [6]: 174 nM
inhibition [7]: Dose-dependent effect
T1/2 [8]: 1.1 h
Ki [9]: 1.51 nM
SMILES: CCC(=O)NCc1cc(C(=O)NCCNC(=O)CCc2cn(CCCCC3CCN(CC(=O)N4c5ccccc5NC(=O)c5ccccc54)CC3)cn2)cc(C(=O)NCCNC(=O)CCc2cn(CCCCC3CCN(CC(=O)N4c5ccccc5NC(=O)c5ccccc54)CC3)cn2)c1.O=C(O)C(F)(F)F.O=C(O)C(F)(F)F.O=C(O)C(F)(F)F.O=C(O)C(F)(F)F
